In ChEMBL document CHEMBL4342521 (J Med Chem, 2020):
The source made the active and inactive calls. The calls are words filed in the database; no cut-off is given here.

Tests used:
CCRF-CEM = assay: Antiproliferative activity against human CCRF-CEM cells assessed as reduction in cell viability after 48 hrs by CellTiter-Blue assay; assay type: functional; settings: read-out: LC50 (the source's name)
Outline: (§1)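 Cells grown in RPMI1640 with 10% FBS at 37 °C, 5% CO₂. 5,000–10,000 cells/well were pre-incubated overnight, and a time-zero CellTiter-Blue read was taken. Six 10-fold dilutions (top final 10 μM) were applied for 48 h, followed by 0.125 mg/mL CellTiter-Blue for 2–4 h. Resorufin fluorescence was read at ex 560/em 590 nm. […] Triplicates.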

MDA-MB-435 = assay: Antiproliferative activity against human MDA-MB-435 cells assessed as reduction in cell viability after 48 hrs by CellTiter-Blue assay; assay type: functional; settings: MDA-MB-435, 48 h, read-out: LC50 (the source's name); outline: as §1
[1] = target: Matrix metalloproteinase-9 (Homo sapiens) (UniProt P14780); assay: Inhibition of MMP-9 (unknown origin) at 10 to 50 uM incubated for 10 to 15 mins and measured after 2 hrs by fluorescence based assay
Outline: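 MMP-2/MMP-9 in activation buffer with test agent (final 50 and 10 μM), 10–15 min incubation, then fluorogenic substrate added. Incubated 2 h at 37 °C; fluorescence read at 320/405 nm. Kit MMP inhibitor was the positive control.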

COLO 205 = assay: Antiproliferative activity against human COLO205 cells assessed as reduction in cell viability after 48 hrs by CellTiter-Blue assay; assay type: functional; settings: COLO 205, 48 h, read-out: LC50 (the source's name); outline: as §1
786-0 = assay: Antiproliferative activity against human 786-0 cells assessed as reduction in cell viability after 48 hrs by CellTiter-Blue assay; assay type: functional; settings: 786-0, 48 h, read-out: LC50 (the source's name); outline: as §1

Matrix metalloproteinase-9 (Homo sapiens), sequence (P14780 whole entry): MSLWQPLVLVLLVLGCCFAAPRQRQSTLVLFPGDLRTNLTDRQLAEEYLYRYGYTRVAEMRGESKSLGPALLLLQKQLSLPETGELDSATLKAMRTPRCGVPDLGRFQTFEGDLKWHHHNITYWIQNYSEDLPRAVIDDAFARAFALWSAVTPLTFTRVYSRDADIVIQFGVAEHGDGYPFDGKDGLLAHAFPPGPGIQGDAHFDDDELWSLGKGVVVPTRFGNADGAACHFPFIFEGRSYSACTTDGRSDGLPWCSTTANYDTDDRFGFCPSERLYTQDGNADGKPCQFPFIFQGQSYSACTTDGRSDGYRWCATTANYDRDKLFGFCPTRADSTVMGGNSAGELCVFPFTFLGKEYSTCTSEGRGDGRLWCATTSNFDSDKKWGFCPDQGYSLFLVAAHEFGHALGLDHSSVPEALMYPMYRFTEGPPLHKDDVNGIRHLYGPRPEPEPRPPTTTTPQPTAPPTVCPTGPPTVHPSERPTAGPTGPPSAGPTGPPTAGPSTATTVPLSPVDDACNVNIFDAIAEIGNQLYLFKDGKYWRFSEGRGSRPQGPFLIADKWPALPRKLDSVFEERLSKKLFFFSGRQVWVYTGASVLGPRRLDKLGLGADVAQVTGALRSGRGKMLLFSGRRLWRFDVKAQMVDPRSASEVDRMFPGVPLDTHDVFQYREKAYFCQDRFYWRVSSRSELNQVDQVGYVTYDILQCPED

## CCCNNC(=O)/C=C/c1ccc(CNCCc2c(C)[nH]c3ccccc23)cc1.O=C(O)C(F)(F)F
CCRF-CEM
  CC50: > 10 µM
MDA-MB-435
  CC50: > 10 µM
[1]
  inhibition: inactive
COLO 205
  CC50: 0.66 µM
786-0
  CC50: > 10 µM
